# Variants at the floor of the assay were thinned out.
# B1: tRNA (parent)
# chain: GUUCCGUUGGCGUAAUGGUAACGCGUCUCCCUCCUAAGGAGAAGACUGCGGGUUCGAGUCCCGUACGGAACG
# Variants of: B1
# Assay: yeast fitness relative to wild type (ratio to wild type); higher = fitter; tRNA-Arg(CCU), competitive growth, 37 C, YPD
# Procedure, shortened: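 Changes in genotype frequencies gave Darwinian fitness relative to wild type. Frequencies were read by 100-nucleotide paired-end sequencing of gene amplicons before and after pooled Saccharomyces cerevisiae strains, carrying tRNA-Arg(CCU) gene variants at the native locus, were competed in YPD at 37°C for 24 hours in six replicates. A genotype was kept only with ≥ 100 starting reads, and estimates < 0.5 were set to 0.5.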
row,Variant,yeast fitness
1,GUUCCGUUGGCGUAAUAGUAACGCGUCUCCCACCUAAGGAGAAGACUGUGGGUUCGAGUCCAGUACCGAACG,≤ 0.5
2,GUUCCGUUGGCGUAAUAGAAACGCGUCUCGCUCCUAAGGAGAAGACUGCGGGUUCGAGUCCCGUACGGAACG,0.66
3,GUUCCGUUGGCGUAAUAGUAACGCGUCUCCCUCCUAAGGACAAGACUGCGGGUUAGAGUCCCGUACGGAACG,≤ 0.5
4,GUUCCGUUGGCGUAAUAGUAACGCGUCUCCCUCCUAAGGAGAAGACUGCGAGUUCCACUCCCGUACGGAACG,≤ 0.5
5,GUUCCGUUGGCGUAAUAGUAACGCGUCUCCCUCCUAAGGAGAAGACUGCGGGUCCGAGUCCCGUACGGAGCG,≤ 0.5
6,GUUCCGUUGGCGUAAUAGAAACACGUCUCCUUCAUAAGGAGAUGACUGCGGGUUCGAGUCCCGUACGGAACG,≤ 0.5
7,GUUCCGUUGGCGUAAUAGAAACACGUCUCCCUCUUAAGGAGAAGACUGCGGGUUCGAGUCCCGUACGGAACG,≤ 0.5
8,GUUCCGUUGGCGUAAUAGUAACGCGUCUCCCUCCUAAGGAGAAGACUGCGGCUUCGAGUCCCGUACGGAACG,0.65
9,GUUCCGUUGGCGUAAUAGUAACGCGUCUCCCUCCAAAGGAGAAGACUGCGGGUGCGAGUCCCGUACGGAACG,≤ 0.5
10,GUUCCGUUGGCGUAAUAGUAACGCGUCUCCCUCCGAAGGAGAAGACUCCGGGUUCGAGUCCCGUACGGAACG,0.502
11,GUUCCGUUGGCGUAAUAGUAACGCCUCUCCCUCCUAAGAAGAAGACUGCGGGUUCGAGUCCCGUACGGAACG,≤ 0.5
12,GUUCCGUUGGCGUAAUAGUAACGCGUCUCCCUCCUAAGGAGAAGACUACGGGUUCGGGUCCCGUACGGAACG,≤ 0.5
13,GUUCCGUUGGCGUAAUAGUAACGCGUCUCCCUCCUAAGGAGAAGACUGCGGGUUCGAAUCCCGUACGGCACG,0.575
14,GUUCCGUUGGCGUAAUAGUAACGCGUCUCCCUCCUAAAGAGAAGACUGAGGGUACGAGUCCCGUACGGAACG,≤ 0.5
15,GUUCCGUUGGCGUAAUAGUAACGCGUCUCCCUCCUAAGGAGAAGACUGCAGGUUCGAGUCACGUACGGAACG,≤ 0.5
16,GUUCCGUUGGCGUAAUAGUAACGCGUCUCCCUCCUAAGGAGAAGACUCCGGGUUCCAGUCCCGUACGGAACG,0.575
17,GUUCCGUUGGCGUAAUACUAUCGCGUCUCCCUCCUAAGGAGAAGACUGCGGGUUUGAGACCAGUACGGAACG,≤ 0.5
18,GUUCCGUUGGCGUAAUAGCAACGUGUCUCCCUCCUAAGGAGAAGACUGCGGGUUCGAGUCCCGUACGGAACG,0.75
19,GUUCCGUUGGCGUAAUAGUAACCCGUCUCCCUCCUAAGGAGAAGACUGCGGGUACGAGUCGCGUACGGAACG,≤ 0.5
20,GUUCCGUUGGCGUAAUAGUAACGCGCCCCCCUCCUAAGGAGCAGACUGCGGGUUCGAGUCCCGUAUGGAACG,≤ 0.5
21,GUUCCGUUGGCGUAAUAGUAACGCGUCUCCCUCCUAAGGAGAAGACUACGGGUUCGAGUCCCGUACGGAACG,0.951
22,GUUCCGUUGGCGUAAUAGUAACGCGUCUCCCUCCUAAGGAGAAGACUCCGGGUUCGAGUCCCGUACGGAACG,0.827
23,GUUCCGUUGGCGUAAUAGUAACGCGUCUCCCUCCUAAGGAGAAGACUGCAGGUUCGAGUCCCGUACGGAACG,0.833
24,GUUCCGUUGGCGUAAUAGUAACGCGACUCCCUCCUAAGGAGAAGACUGCGGGUUCGAGUCCUGUACGGAACG,0.614
25,GUUCCGUUGGCGUAAUAGUAACGCGUCUCCCUCCUAAGGAGAAGACUGCGGGUACCAGUCCCGUACGAAACG,≤ 0.5

row,Variant,yeast fitness
1,GUUCCGUUGGCGUAAUAGUAACGCGUCUCCCUCCUAAGGAGAAGACUGCGGGUUCGAGACCCGUACGGAACG,0.759
2,GUUCCGUUGGCGUAAUAGUAACGCCUCUCCCUCCUAAGGUGAAGACUGCGGGUUCGAGUCCCAUACGGAACG,≤ 0.5
3,GUUCCGUUGGCGUAAUAGUAACGCGUCACCCUCCUAAGGAGAAGACUGCGAGUUCGAGUGCCGUGGGGAACG,≤ 0.5
4,GUUCCGUUGGCGUAAUAGUAACGCGUCUCCCUCCUAAGGAGAAAACUGCGGGUUCGAGUCCCGUACGGACCG,≤ 0.5
5,GUUCCGUUGGCGUAAUAGUAACCCGUCUCCCUCCUAAGGAGAAGACUGCGGGUUCGAGUCCCGACCAGAACG,≤ 0.5
6,GUUCCGUUGGCGUAAUAGUAACGCGUCUCCCUCCUAAGGAGAAGACGGCGGGUUCGAGUCCCGUACAGCACG,0.559
7,GUUCCGUUGGCGUAAUAGUAACGCGUCUCCCUCCUAAGGAGAAGACUGCGGGUUCGACUCCUGUACGGAACG,0.543
8,GUUCCGUUGGCGUAAUAGUAACGCGUCUCCCUCCGAAGGAGAAGACUGCGGGUUCGAGCCCCGUACGGAACG,≤ 0.5
9,GUUCCGUUGGCGUAAUAGUAACGCGUCUCCCUCCGAAGGAGAAGACUGCGGGUUCGAGUCCCGUUCGGAACG,≤ 0.5
10,GUUCCGUUGGCGUAAUAGUAACGCGUCUCCCUCCUAAGGAGAAGACUGCGGGUCCGAGUCCCGUACGGAACG,0.67
11,GUUCCGUUGGCGUAAUAGUAACGCGUCUCCCUCCUAAGGAGAAGACUGCGGGUUCAAGUCCCGUAGGGAACG,≤ 0.5
12,GUUCCGUUGGCGUAAUAGUAACGCGUCUCCCUCCUAAGGAGAAGACUGCGGGGUUGAGUCCCGUACGGAACG,≤ 0.5
13,GUUCCGUUGGCGUAAUAGUAACGCGUCUCCCUCCUAAGGAGAAGACUGCGGGUUCGAGUCCCGUACCGAACG,0.834
14,GUUCCGUUGGCGUAAUAGUAACGCGUCUCCCUCCUAAGGAGAAGACUGCGGGUUCGAGUCCCGUACUGAACG,0.808
15,GUUCCGUUGGCGUAAUAGUAACGCGUCUCCCUCCUAAGGAGAAGACUGCGGGUUCGAGUCCCGUACAGAACG,0.743
16,GUUCCGUUGGCGUAAUAGUAACGCGUCUCCCUCCGAAGGAGAAGACUCCGGGUUCGAGUCCCGUACCGAACG,0.558
17,GUUCCGUUGGCGUAAUAGUAACGCGGCUCCCUCCUAAGGAGAAGACUGCGAGUUCGAGUCCCGUACGGAACG,≤ 0.5
18,GUUCCGUUGGCGUAAUAGUAACGCGUCUCCCUCCUAAGGACAAGACUGCGGGUUCGAGUCCCGUACGGAACG,0.816
19,GUUCCGUUGGCGUAAUAGUAACGCCUCUGCCUCCUAAGGAGAAGACUGCGGGUUCGAGUCCCGUACGGAACG,≤ 0.5
20,GUUCCGUUGGCGUAAUAGGAACGCGUCUCCCUCCUAGGGAGAAGACUGCGGGUUCGAGUCCCGUAUGGUACG,0.562
21,GUUCCGUUGGCGUAAUACUAACGCGUCUCCCUCCUAAGCAGAAGACUGCGGGUUCGAGUCCCGUACGGAACG,0.588
22,GUUCCGUUGGCGUAAUAGUAACGCGUCUCCCUCCUAAGGAGAAGACUGCCGGUUCGAGUACCGUACGGAACG,≤ 0.5
23,GUUCCGUUGGCGUAAUAGUAACGCGUCUCCCUCCUAAGGAUAAGACUGCGGGUUCGCGUCCCGUACGGAACG,≤ 0.5
24,GUUCCGUUGGCGUAAUAGUAACGCGUCUCCCUCCUAAGGAAAAGACUGCGGGUUCGAGUGCCGUGCGGAACG,≤ 0.5
25,GUUCCGUUGGCGUAAUAGCAACGCGUCUCCCUCAUAAGGGGAAGACUGCGGGUUCGAGUCCCGUAUGGAACG,≤ 0.5

row,Variant,yeast fitness
1,GUUCCGUUGGCGUAAUAGUAACGCGUCUCCCUCCUAACGAGAAGUCUGCGGGUUCGAGUCCCGUAUGGAACG,≤ 0.5
2,GUUCCGUUGGCGUAAUAGUAACGCGUCUCCCUCCUAACGAGAAGACUGCGGGUUCGAGUCCCGUACGGACCG,≤ 0.5
3,GUUCCGUUGGCGUAAUAGUAACGCGUCUCCCUCCUAAGGAGAAGACUGCGGGUUCGAAUCUCGUACGGAACG,0.59
4,GUUCCGUUGGCGUAAUAGUAACGCGUCUCCCUCCUAAGGAGAAGACUGCGCGUUCGAGUCCCGUACGGAACG,0.543
5,GUUCCGUUGGCGUAAUAGUAACGCGUCUCCCUCCUAAGGACAAGAAUGCGGGUUCGAGUCCCGUACGGAACG,0.68
6,GUUCCGUUGGCGUAAUAGUAACGCGUCUCCCUCCUAAGGAGAAGACUGCGGGUUCGAGACCCGUAUGGAACG,≤ 0.5
7,GUUCCGUUGGCGUAAUAGUAACGCGCCUCCCUCCUAAGGAGAAGACUGCGGGUUCGAGUCUCGUGCAGAACG,≤ 0.5
8,GUUCCGUUGGCGUAAUACUAACGCGUCUCCCUCCUAAGCAGAAGACUGCGGGUUCGAGUCCCGUACGGUACG,≤ 0.5
9,GUUCCGUUGGCGUAAUAGUAACGCGUCUCCCUCCUAAGGAGAAGACUGCGGGGUCGAGUCCCGUACGGAACG,0.595
10,GUUCCGUUGGCGUAAUAGUAACGCGCCUCCCUCCUAAGGAGAAGACUGCGGGGUCGAGUCCCGUACGGAACG,0.566
11,GUUCCGUUGGCGUAAUAGUAACGCGUCUCCCUCCUAAGGAGAAGACUGCGGGUUCAAGUCCCGUACGGAACG,0.878
12,GUUCCGUUGGCGUAAUAGAAACGCGUCUCUCUCCUAUGGAGAAGACUGCGGGUUCGAGUCCCGUACAGAACG,≤ 0.5
13,GUUCCGUUGGCGUAAUAGUAACGCGUCUCCCUCCUAAGGAGAAGACCGCGGGUUCGAGUCCCGUACGGAACG,0.774
14,GUUCCGUUGGCGUAAUAGUAACGCGUCUCCCUCCUAAGGAGAAGACAGCGGGUUCGAGUCCCGUACGGAACG,0.823
15,GUUCCGUUGGCGUAAUAGUAACGCGUCUCCCACCUAAGGAGAGGACUGCGGGUUCGAGUCCCGUACCGAACG,≤ 0.5
16,GUUCCGUUGGCGUAAUAGUAACGCGUCUCCCCCCUAAGGAGAAGACUGCGGGUCCGAGUGCCGUACGGAACG,≤ 0.5
17,GUUCCGUUGGCGUAAUAGUAACGCGUCUCCCUCCUAAGGAGAAGACUGCGGGUUCCACUCCCGUACGGAACG,0.585
18,GUUCCGUUGGCGUAAUAGUAACGCCUCUCCCUCCUAAGGUGAAGACUGCGGGUUCGAGUCCCGUAGGGAACG,≤ 0.5
19,GUUCCGUUGGCGUAAUAGUAACGCGUCUCCCUCCAAAGGAGAAAACUGCAGGUUCGAGUCCCGUACGGAACG,≤ 0.5
20,GUUCCGUUGGCGUAAUAGUAACGCCUCUCCCUCCUAAGGAGAAGACUGCGGGUUCGAGUCCCGUACGGAACG,0.705
21,GUUCCGUUGGCGUAAUAGUAACGCGUCUCCCUCCGAAGGAGAAGACUGCGGGUUCGAGUCCCAUACGCAACG,≤ 0.5
22,GUUCCGUUGGCGUAAUAGUAACGCGUCUCCCCCCUAAGGGGAAGACUGCGGGUUCGAGUCCCGUCCGGAACG,≤ 0.5
23,GUUCCGUUGGCGUAAUAGUAACGCGUCUCCCUCCUAAGGAGAAGACUGCGGGUUCGAGUCCCGCAUGGAACG,0.69
24,GUUCCGUUGGCGUAAUAGUAACGCGUCUCCCUCCUAAGGAGAAGACUGCGGGUACCAGUCCCGUACGGAACG,0.597
25,GUUCCGUUGGCGUAAUAGUAACGCGUCUCCCUCCUAAGGAGAAGACUGCGGGUUCGAGUCCCAUACGGCACG,0.537
